Assays:
Format in all cases: functional
MDA-MB-468 = assay: Cytotoxicity against human MDA-MB-468 cells after 48 hrs by SRB assay; conditions: MDA-MB-468, 48 h
In short: (§1)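 NCI 60-cell-line screen. Cells preincubated 24 h at 37 °C, 5% CO2; time-zero plates TCA-fixed. Compounds dissolved in DMSO and tested at five concentrations (100, 10, 1.0, 0.1, 0.01 µM) for 48 h continuous exposure. Adherent cells fixed with cold TCA (10% final), then SRB stained; absorbance at 515 nm. GI50, TGI and LC50 calculated from growth relative to time-zero and untreated controls.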

Hs-578T = assay: Cytotoxicity against human Hs578T cells after 48 hrs by SRB assay; in short: as §1
MCF7 = assay: Cytotoxicity against human MCF7 cells after 48 hrs by SRB assay; conditions: MCF7, 48 h; in short: as §1
MDA-MB-231 = assay: Cytotoxicity against human MDA-MB-231 cells after 48 hrs by SRB assay; conditions: MDA-MB-231, 48 h; in short: as §1
DU-145 = assay: Cytotoxicity against human DU145 cells after 48 hrs by SRB assay; conditions: DU-145, 48 h; in short: as §1
UO-31 = assay: Cytotoxicity against human UO31 cells after 48 hrs by SRB assay; conditions: UO-31, 48 h
In short: (§2)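 NCI 60-cell screen. Cells grew 24 h (37 °C, 5% CO2) before compound was added. Compounds were in DMSO and diluted in medium with gentamicin, then tested at five levels (100, 10, 1.0, 0.1, 0.01 µM) with 48 h continuous exposure. Adherent cells were fixed with TCA (10% final) and stained with 0.4% SRB, absorbance read at 515 nm. A time-zero plate was included. LC50 is the concentration giving 50% loss of protein relative to time zero.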

PC-3 = assay: Cytotoxicity against human PC3 cells after 48 hrs by SRB assay; conditions: PC-3, 48 h; in short: as §1
TK-10 = assay: Cytotoxicity against human TK10 cells after 48 hrs by SRB assay; conditions: TK-10, 48 h; in short: as §2
CAKI-1 = assay: Cytotoxicity against human Caki1 cells after 48 hrs by SRB assay; conditions: CAKI-1, 48 h; in short: as §1
RXF 393 = assay: Cytotoxicity against human RXF393 cells after 48 hrs by SRB assay; conditions: RXF 393, 48 h; in short: as §1
A498 = assay: Cytotoxicity against human A498 cells after 48 hrs by SRB assay; conditions: A498, 48 h; in short: as §1
786-0 = assay: Cytotoxicity against human 786-0 cells after 48 hrs by SRB assay; conditions: 786-0, 48 h; in short: as §1
SK-OV-3 = assay: Cytotoxicity against human SKOV3 cells after 48 hrs by SRB assay; conditions: SK-OV-3, 48 h; in short: as §1
OVCAR-8 = assay: Cytotoxicity against human OVCAR8 cells after 48 hrs by SRB assay; conditions: OVCAR-8, 48 h; in short: as §1
OVCAR-4 = assay: Cytotoxicity against human OVCAR4 cells after 48 hrs by SRB assay; conditions: OVCAR-4, 48 h; in short: as §1
IGROV-1 = assay: Cytotoxicity against human IGROV1 cells after 48 hrs by SRB assay; conditions: IGROV-1, 48 h; in short: as §1
UACC-62 = assay: Cytotoxicity against human UACC62 cells after 48 hrs by SRB assay; conditions: UACC-62, 48 h; in short: as §2
SK-MEL-28 = assay: Cytotoxicity against human SK-MEL-28 cells after 48 hrs by SRB assay; conditions: SK-MEL-28, 48 h; in short: as §1
SK-MEL-2 = assay: Cytotoxicity against human SK-MEL-2 cells after 48 hrs by SRB assay; conditions: SK-MEL-2, 48 h; in short: as §1
MDA-MB-435 = assay: Cytotoxicity against human MDA-MB-435 cells after 48 hrs by SRB assay; conditions: MDA-MB-435, 48 h; in short: as §1
M14 = assay: Cytotoxicity against human M14 cells after 48 hrs by SRB assay; conditions: M14, 48 h; in short: as §1
Malme-3M = assay: Cytotoxicity against human MALME-3M cells after 48 hrs by SRB assay; in short: as §1
U-251 = assay: Cytotoxicity against human U251 cells after 48 hrs by SRB assay; conditions: U-251, 48 h; in short: as §2
LOX IMVI = assay: Cytotoxicity against human LOXIMVI cells after 48 hrs by SRB assay; in short: as §1
SF-539 = assay: Cytotoxicity against human SF539 cells after 48 hrs by SRB assay; conditions: SF-539, 48 h; in short: as §1
SNB-19 = assay: Cytotoxicity against human SNB19 cells after 48 hrs by SRB assay; conditions: SNB-19, 48 h; in short: as §2
SF-268 = assay: Cytotoxicity against human SF268 cells after 48 hrs by SRB assay; conditions: SF-268, 48 h; in short: as §1
KM12 = assay: Cytotoxicity against human KM12 cells after 48 hrs by SRB assay; conditions: KM12, 48 h; in short: as §1
HCT-15 = assay: Cytotoxicity against human HCT15 cells after 48 hrs by SRB assay; conditions: HCT-15, 48 h; in short: as §1
HT-29 = assay: Cytotoxicity against human HT-29 cells after 48 hrs by SRB assay; conditions: HT-29, 48 h; in short: as §1
HCT-116 = assay: Cytotoxicity against human HCT116 cells after 48 hrs by SRB assay; conditions: HCT-116, 48 h; in short: as §1
HCC 2998 = assay: Cytotoxicity against human HCC2998 cells after 48 hrs by SRB assay; conditions: HCC 2998, 48 h; in short: as §1
NCI-H226 = assay: Cytotoxicity against human NCI-H226 cells after 48 hrs by SRB assay; conditions: NCI-H226, 48 h; in short: as §1
HOP-92 = assay: Cytotoxicity against human HOP92 cells after 48 hrs by SRB assay; conditions: HOP-92, 48 h; in short: as §1
SR = assay: Cytotoxicity against human SR cells after 48 hrs by SRB assay; in short: as §2
A549 = assay: Cytotoxicity against human A549/ATCC cells after 48 hrs by SRB assay; conditions: A549, 48 h; in short: as §1
[1] = read-out: LC50 (the source's name)

## CC(=O)N1N=C(c2ccc(Nc3ccnc4cc(Cl)ccc34)cc2)CC1c1ccc(Cl)cc1 (stereo unspecified)
MDA-MB-468
  GI50: 2.41 µM
  LC50: > 100 µM
Hs-578T
  GI50: > 100 µM
  LC50 (50% net cell kill): > 100 µM
MCF7
  GI50: 4.04 µM
MCF7; [1]
  CC50: > 100 µM
MDA-MB-231
  GI50: > 100 µM
  LC50 (concentration killing 50% of cells present at time zero): > 100 µM
DU-145
  GI50: > 100 µM
  LC50 (concentration killing 50% of cells): > 100 µM
UO-31
  GI50: 3.87 µM
  LC50: > 100 µM
PC-3
  GI50: 3.02 µM
  LC50: > 100 µM
TK-10
  GI50: > 100 µM
  LC50 (concentration giving 50% cell loss vs time zero): > 100 µM
CAKI-1
  GI50: > 100 µM
  LC50: > 100 µM
RXF 393
  GI50: 5.07 µM
  LC50 (concentration killing 50% of cells): > 100 µM
A498
  GI50: > 100 µM
A498; [1]
  CC50: > 100 µM
786-0
  GI50: > 100 µM
  LC50: > 100 µM
SK-OV-3
  GI50: > 100 µM
  LC50 (concentration killing 50% of cells): > 100 µM
OVCAR-8
  GI50: > 100 µM
  LC50 (50% net cell kill): > 100 µM
OVCAR-4
  GI50: 6.92 µM
  LC50: > 100 µM
IGROV-1
  GI50: > 100 µM
  LC50 (concentration killing 50% of cells relative to time zero): > 100 µM
UACC-62
  GI50: 2.95 µM
UACC-62; [1]
  CC50: > 100 µM
SK-MEL-28
  GI50: 4.88 µM
SK-MEL-28; [1]
  CC50: > 100 µM
SK-MEL-2
  GI50: > 100 µM
  LC50: > 100 µM
MDA-MB-435
  GI50: 0.57 µM
  LC50: > 100 µM
M14
  GI50: 5.24 µM
M14; [1]
  CC50: > 100 µM
Malme-3M
  LC50: > 100 µM
U-251
  GI50: > 100 µM
U-251; [1]
  CC50: > 100 µM
LOX IMVI
  GI50: 3.15 µM
  LC50: > 100 µM
SF-539
  GI50: > 100 µM
SF-539; [1]
  CC50: > 100 µM
SNB-19
  GI50: > 100 µM
  LC50: > 100 µM
SF-268
  GI50: 9.1 µM
  LC50: > 100 µM
KM12
  GI50: 6.59 µM
  LC50 (concentration killing 50% of cells): > 100 µM
HCT-15
  GI50: 3.33 µM
  LC50 (concentration killing 50% of cells relative to time zero): > 100 µM
HT-29
  GI50: 5.4 µM
  LC50: > 100 µM
HCT-116
  GI50: 38.8 µM
  LC50: > 100 µM
HCC 2998
  GI50: > 100 µM
  LC50: > 100 µM
NCI-H226
  GI50: > 100 µM
  LC50 (50% lethal concentration): > 100 µM
HOP-92
  GI50: > 100 µM
  LC50 (concentration killing 50% of cells): > 100 µM
SR
  GI50: 0.61 µM
  LC50: > 100 µM
A549
  GI50: 8.81 µM
A549; [1]
  CC50: > 100 µM
